Assay results reported in ChEMBL document CHEMBL4130528, “Serotonin Analogues as Inhibitors of Breast Cancer Cell Growth” (ACS Med Chem Lett, 2017).
pIC50: −log10 of the molar value. The source made the active and inactive calls. The calls are words filed in the database; no cut-off is given here.

Experiments:
MCF7 [1] = experiment: Cytotoxicity against human MCF7 cells assessed as reduction in cell viability by cell titer 96 aqueous one solution based assay; type: functional
Method in brief: (§1)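 MDA-MB-231 and MCF-7 breast cancer cells were treated with increasing concentrations of compound. Viability was read by MTS assay, and IC50 values were derived from the concentration–response data.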

MDA-MB-231 [2] = experiment: Cytotoxicity against human MDA-MB-231 cells assessed as reduction in cell viability by cell titer 96 aqueous one solution based assay; type: functional; method in brief: as §1
MDA-MB-157 [3] = experiment: Induction of apoptosis in human MDA-MB-157 cells assessed as increase in cleaved PARP level up to 10 uM by Western blot analysis; type: functional, cell-based
Method in brief: (§2)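 Cells were treated with a range of compound concentrations. Apoptosis was assessed by Western blot detection of cleaved poly-ADP ribose polymerase (PARP).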

MDA-MB-157 [4] = experiment: Induction of apoptosis in human MDA-MB-157 cells assessed as increase in caspase 3/7 activity up to 10 uM by Caspase-Glo 3/7 luciferase-based assay; type: functional, cell-based
Method in brief: (§3)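 Cells were treated with a range of compound concentrations. Apoptosis was read as caspase-3/7 activity using a luciferase-based luminescent assay.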

MDA-MB-231 [5] = experiment: Inhibition of mTORC1 signaling in human MDA-MB-231 cells assessed as reduction in S6 phosphorylation at Ser236 at 20 uM after 12 hrs by RPPA analysis; type: cell-based
MDA-MB-231 [6] = experiment: Induction of apoptosis in human MDA-MB-231 cells assessed as increase in cleaved PARP level up to 10 uM by Western blot analysis; type: functional, cell-based; method in brief: as §2
MDA-MB-231 [7] = experiment: Effect on total S6 level in human MDA-MB-231 cells at 20 uM after 12 hrs by RPPA analysis; type: cell-based; settings: mda-mb-231, 12 h
MDA-MB-231 [8] = experiment: Cytotoxicity against human MDA-MB-231 cells assessed as reduction in cell viability up to 10 uM after 24 to 72 hrs by cell titer 96 aqueous one solution based assay; type: functional
Method in brief: (§4)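 Triple-negative breast cancer cells were incubated with compound for 24, 48 or 72 h. Viability was then measured by MTS assay across a concentration series.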

MDA-MB-231 [9] = experiment: Cytotoxicity against human MDA-MB-231 cells assessed as reduction in cell viability up to 10 uM in serum-free medium by cell titer 96 aqueous one solution based assay; type: functional
Method in brief: (§5)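 Viability was measured by MTS after treating triple-negative breast cancer cells in serum-free medium, either alone or with BSA added to the serum-free medium, across a concentration series.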

MDA-MB-231 [10] = experiment: Induction of apoptosis in human MDA-MB-231 cells assessed as increase in caspase 3/7 activity by Caspase-Glo 3/7 luciferase-based assay; type: functional, cell-based; method in brief: as §3
[11] = target: T1, Acetyl-CoA carboxylase (Homo sapiens) (UniProt Q13085+O00763); experiment: Increase in ACC phosphorylation at Ser79 in human MCF7 cells at 20 uM after 12 hrs by RPPA analysis; type: cell-based
MDA-MB-157 [12] = experiment: Cytotoxicity against human MDA-MB-157 cells assessed as reduction in cell viability up to 10 uM in presence of bovine serum albumin by cell titer 96 aqueous one solution based assay; type: functional; method in brief: as §5
MDA-MB-231 [13] = experiment: Inhibition of mTORC1 signaling in human MDA-MB-231 cells assessed as reduction in S6 phosphorylation at Ser244 at 20 uM after 12 hrs by RPPA analysis; type: cell-based
MDA-MB-231 [14] = experiment: Inhibition of mTORC1 signaling in human MDA-MB-231 cells assessed as reduction in S6 phosphorylation at Ser235 at 20 uM after 12 hrs by RPPA analysis; type: cell-based
[15] = target: T2, AMP-activated protein kinase, AMPK (Homo sapiens) (UniProt P54646+O43741+P54619+Q9UGJ0+Q9Y478+Q13131+Q9UGI9); experiment: Increase in AMPK phosphorylation at T172 in human MDA-MB-231 cells at 20 uM after 12 hrs by RPPA analysis; type: cell-based
MDA-MB-231 [16] = experiment: Inhibition of PI3K/AKT in human MDA-MB-231 cells assessed as reduction in mTOR phosphorylation at Ser2448 at 20 uM after 12 hrs by RPPA analysis; type: cell-based
MDA-MB-157 [17] = experiment: Inhibition of mTORC1 signaling in human MDA-MB-157 cells assessed as reduction in […] at 10 uM by Western blot analysis; type: cell-based
[18] = target: T1, Acetyl-CoA carboxylase (Homo sapiens); experiment: Increase in ACC phosphorylation at Ser79 in human MDA-MB-231 cells at 20 uM after 12 hrs by RPPA analysis; type: cell-based
MCF7 [19] = experiment: Inhibition of PI3K/AKT in human MCF7 cells assessed as reduction in mTOR phosphorylation at Ser2448 at 20 uM after 12 hrs by RPPA analysis; type: cell-based
MDA-MB-157 [20] = experiment: Cytotoxicity against human MDA-MB-157 cells assessed as reduction in cell viability up to 10 uM after 24 to 72 hrs by cell titer 96 aqueous one solution based assay; type: functional; method in brief: as §4
MDA-MB-231 [21] = experiment: Inhibition of mTORC1 signaling in human MDA-MB-231 cells assessed as reduction in […] at 10 uM by Western blot analysis; type: cell-based
MDA-MB-231 [22] = experiment: Inhibition of mTORC1 signaling in human MDA-MB-231 cells assessed as reduction in p70S6K phosphorylation at Thr389 at 20 uM after 12 hrs by RPPA analysis; type: cell-based
MDA-MB-231 [23] = experiment: Inhibition of mTORC1 signaling in human MDA-MB-231 cells assessed as reduction in S6 phosphorylation at Ser240 at 20 uM after 12 hrs by RPPA analysis; type: cell-based
MDA-MB-231 [24] = experiment: Cytotoxicity against human MDA-MB-231 cells assessed as reduction in cell viability up to 10 uM in presence of bovine serum albumin by cell titer 96 aqueous one solution based assay; type: functional; method in brief: as §5
MDA-MB-157 [25] = experiment: Inhibition of PI3K/AKT in human MDA-MB-157 cells assessed as reduction in mTOR phosphorylation at Ser2448 up to 10 uM by Western blot analysis; type: cell-based
MDA-MB-231 [26] = experiment: Effect on total p70S6K level in human MDA-MB-231 cells at 20 uM after 12 hrs by RPPA analysis; type: cell-based; settings: mda-mb-231, 12 h
MDA-MB-157 [27] = experiment: Cytotoxicity against human MDA-MB-157 cells assessed as reduction in cell viability up to 10 uM in serum-free medium by cell titer 96 aqueous one solution based assay; type: functional; method in brief: as §5
MDA-MB-231 [28] = experiment: Inhibition of PI3K/AKT in human MDA-MB-231 cells assessed as reduction in mTOR phosphorylation at Ser2448 up to 10 uM by Western blot analysis; type: cell-based
[29] = target: T2, AMP-activated protein kinase, AMPK (Homo sapiens); experiment: Increase in AMPK phosphorylation at T172 in human MCF7 cells at 20 uM after 12 hrs by RPPA analysis; type: cell-based
MDA-MB-231 [30] = experiment: Inhibition of mTORC1 signaling in human MDA-MB-231 cells assessed as intracellular UDP-glucose accumulation after 7 to 24 hrs by 1H-MRS analysis; type: cell-based
Method in brief: (§6)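 MDA-MB-231 cells were treated for 7 or 24 h, and intracellular metabolites were profiled by 1H-MRS. Treated and untreated groups were compared by principal component analysis.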

MDA-MB-231 [31] = experiment: Inhibition of mTORC1 signaling in human MDA-MB-231 cells assessed as alanine accumulation after 7 to 24 hrs by 1H-MRS analysis; type: cell-based; method in brief: as §6
MDA-MB-231 [32] = experiment: Cytotoxicity against human MDA-MB-231 cells assessed as reduction in cell viability after 24 to 72 hrs by cell titer 96 aqueous one solution based assay; type: functional; method in brief: as §4
MDA-MB-231 [33] = experiment: Inhibition of mTORC1 signaling in human MDA-MB-231 cells assessed as glycine accumulation after 7 to 24 hrs by 1H-MRS analysis; type: cell-based; method in brief: as §6
MDA-MB-231 [34] = experiment: Inhibition of mTORC1 signaling in human MDA-MB-231 cells assessed as phenylalanine accumulation after 7 to 24 hrs by 1H-MRS analysis; type: cell-based; method in brief: as §6
MDA-MB-231 [35] = experiment: Inhibition of mTORC1 signaling in human MDA-MB-231 cells assessed as glutamine accumulation after 7 to 24 hrs by 1H-MRS analysis; type: cell-based; method in brief: as §6
MDA-MB-231 [36] = experiment: Inhibition of mTORC1 signaling in human MDA-MB-231 cells assessed as intracellular UDP N-acetylglucosamine accumulation after 7 to 24 hrs by 1H-MRS analysis; type: cell-based; method in brief: as §6
MDA-MB-231 [37] = experiment: Inhibition of mTORC1 signaling in human MDA-MB-231 cells assessed as aspartate accumulation after 7 to 24 hrs by 1H-MRS analysis; type: cell-based; method in brief: as §6
MDA-MB-231 [38] = experiment: Inhibition of mTORC1 signaling in human MDA-MB-231 cells assessed as proline accumulation after 7 to 24 hrs by 1H-MRS analysis; type: cell-based; method in brief: as §6
MDA-MB-231 [39] = experiment: Inhibition of mTORC1 signaling in human MDA-MB-231 cells assessed as tyrosine accumulation after 7 to 24 hrs by 1H-MRS analysis; type: cell-based; method in brief: as §6

N#CCCCCCCOc1ccc2[nH]cc(CCN)c2c1
pIC50 (MCF7 [1]): < 4.30
pIC50 (MDA-MB-231 [2]): < 4.30

CCCCCCCCCOc1cccc2[nH]cc(CCN)c12.Cl
Activity (MDA-MB-157 [3]): Active
Activity (MDA-MB-157 [4]): Active
inhibition (MDA-MB-231 [5]): Active
Activity (MDA-MB-231 [6]): Active
Activity (MDA-MB-231 [7]): Non-Toxic
Activity (MDA-MB-231 [8]): Active
Activity (MDA-MB-231 [9]): Active
Activity (MDA-MB-231 [10]): Dose-dependent effect
Activity [11]: Active
Activity (MDA-MB-157 [12]): Active
inhibition (MDA-MB-231 [13]): Active
inhibition (MDA-MB-231 [14]): Active
Activity [15]: Active
inhibition (MDA-MB-231 [16]): inactive
inhibition (MDA-MB-157 [17]): Active
Activity [18]: Active
inhibition (MCF7 [19]): inactive
Activity (MDA-MB-157 [20]): Active
inhibition (MDA-MB-231 [21]): Active
inhibition (MDA-MB-231 [22]): Active
inhibition (MDA-MB-231 [23]): Active
Activity (MDA-MB-231 [24]): inactive
inhibition (MDA-MB-157 [25]): inactive
Activity (MDA-MB-231 [26]): Non-Toxic
Activity (MDA-MB-157 [27]): Active
pIC50 (MCF7 [1]): 5.31
inhibition (MDA-MB-231 [28]): inactive
pIC50 (MDA-MB-231 [2]): 5.38
Activity [29]: Active

CCCCCCCCOc1ccc2[nH]cc(CCN)c2c1
pIC50 (MCF7 [1]): 4.89
pIC50 (MDA-MB-231 [2]): 5.14

NCCc1c[nH]c2ccc(OCc3ccc(COc4ccc5[nH]cc(CCN)c5c4)cc3)cc12
pIC50 (MCF7 [1]): 4.62
pIC50 (MDA-MB-231 [2]): 4.70

CCCCCCCCCCCCOc1cccc2[nH]cc(CCN)c12
pIC50 (MCF7 [1]): 5.30
pIC50 (MDA-MB-231 [2]): 5.39

CCCCCCCCCCCCOc1ccc2[nH]cc(CCN)c2c1.Cl
Activity (MDA-MB-157 [3]): Active
Activity (MDA-MB-157 [4]): Active
inhibition (MDA-MB-231 [5]): Active
inhibition (MDA-MB-231 [30]): Active
Activity (MDA-MB-231 [6]): Active
Activity (MDA-MB-231 [7]): Non-Toxic
inhibition (MDA-MB-231 [31]): Active
Activity (MDA-MB-231 [9]): inactive
Activity (MDA-MB-231 [10]): Dose-dependent effect
Activity (MDA-MB-231 [32]): Active
inhibition (MDA-MB-231 [33]): Active
Activity [11]: Active
Activity (MDA-MB-157 [12]): Active
inhibition (MDA-MB-231 [34]): Active
inhibition (MDA-MB-231 [13]): Active
inhibition (MDA-MB-231 [14]): Active
inhibition (MDA-MB-231 [35]): Active
Activity [15]: Active
inhibition (MDA-MB-231 [36]): Active
inhibition (MDA-MB-231 [16]): inactive
inhibition (MDA-MB-157 [17]): Active
Activity [18]: Active
inhibition (MDA-MB-231 [37]): Active
inhibition (MCF7 [19]): inactive
Activity (MDA-MB-157 [20]): Active
inhibition (MDA-MB-231 [21]): Active
inhibition (MDA-MB-231 [38]): Active
inhibition (MDA-MB-231 [22]): Active
inhibition (MDA-MB-231 [23]): Active
inhibition (MDA-MB-231 [39]): Active
inhibition (MDA-MB-157 [25]): inactive
Activity (MDA-MB-231 [26]): Non-Toxic
Activity (MDA-MB-157 [27]): Active
pIC50 (MCF7 [1]): 5.29
inhibition (MDA-MB-231 [28]): inactive
pIC50 (MDA-MB-231 [2]): 5.34
Activity [29]: Active

CCCCCCCCCCCCOc1cccc2c(CCN)c[nH]c12
pIC50 (MCF7 [1]): 5.07
pIC50 (MDA-MB-231 [2]): 5.34

NCCc1c[nH]c2ccccc12 [TRYPTAMINE]
pIC50 (MCF7 [1]): < 4.30
pIC50 (MDA-MB-231 [2]): < 4.30

CCCCCCCCCOc1ccc2[nH]cc(CCN)c2c1
pIC50 (MCF7 [1]): 5.06
pIC50 (MDA-MB-231 [2]): 5.33
